Variants at the floor of the assay were thinned out.
B1: tRNA (parent)
chain: GUUCCGUUGGCGUAAUGGUAACGCGUCUCCCUCCUAAGGAGAAGACUGCGGGUUCGAGUCCCGUACGGAACG

Variants of: B1
Assay: yeast fitness relative to wild type (ratio to wild type); higher = fitter; tRNA-Arg(CCU), competitive growth, 37 C, YPD
Summary of the method: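 Amplicons of the tRNA-Arg(CCU) gene were sequenced, 100-nucleotide paired-end, from the start population and from each end population of a pooled yeast competition. The competition, in six parallel replicates, lasted 24 hours in YPD at 37°C. Fitness relative to wild type was calculated from changes in genotype frequencies. Genotypes had to have ≥ 100 starting reads, and estimates < 0.5 were set to 0.5.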
In the case of GAUCCGUUGGCGUAAUGGUCACGCGUCUCCCUGCUAAGGAGAAGAUUGCGGGUUCGAGUCCCGUACGGAGCG [U2A A20C C33G C46U A70G], the yeast fitness is reported as ≤ 0.5. In the case of GAUCCGUUGGCGUAAUGGUAACGCGUCUCCCUCCUAAGGUGAAGACUGCGGGUUCGAGUCCCGUACGGAUCG [U2A A40U A70U], the yeast fitness is reported as 0.696. Work on GAUCCGUUGGCGUACUGGUAACGCGUCUCCCUCCUAAGGAGAAGACUGCGGGUUCGUGUCUCGUACGGAACG [U2A A15C A57U C61U] yielded a yeast fitness of 0.504. GAUCCGUUGGCGUAAUGGUAACGCGUCUACCUCCUAAGGAGAAGUCUGCGGGUUCGAGCCCCGUACGGAACG [U2A C29A A45U U59C] gave a yeast fitness of 0.575. With GAUCAGUUGGCGUAAUGGUAACGCGUCUCCCUCCUAAGGAGAAGACUGCGGGUUUGAGUCCCGUACGGAACG [U2A C5A C55U] the yeast fitness was ≤ 0.5. In the case of GAUCCGUUGGCGUAGUGGUAACGCGUCUCCCUCCUAAGGAGAAGUCUACGGGUUCGAGUCCCGUAGGGAACG [U2A A15G A45U G48A C66G], the yeast fitness is reported as ≤ 0.5. Work on GAUCCGUUGGCGUAAUGGUGACGCGUCUCCCUCCUAAGGAGAAGACUGCGGGUUCGAGUCCCGUACAGAACG [U2A A20G G67A] yielded a yeast fitness of 0.584. GAUCAGUUGGCGUAAUGGUAACGCGUCUCCCUCCUAAGGAGAAGACUGCGGGUUCCAGUCCCGUACGGAACG [U2A C5A G56C] gave a yeast fitness of 0.56. For GAUCAGUUGGCGUAAUGGUAACGCGUCUCCCUCCUAAGGAGAAGACUGCGGGUUCAAGUCCCGUACGGAACG [U2A C5A G56A], the yeast fitness was 0.526. In the case of GAUGCGUUGGCGUAAUGGUAACGCGUCUCCCUCCUAAGGAAAAGACUGCGGGUUAGAGUCCCGUACGGAACG [U2A C4G G41A C55A], the yeast fitness is reported as ≤ 0.5. For GAUUCGUGGGCGUAAUGGUAAGGCGUCUCCCUCCUAAGGAGAAGACAGCGGGUUCGAGUCCCGUACGGACCG [U2A C4U U8G C22G U47A A70C], the yeast fitness was ≤ 0.5. For GAUAGGUUGGCGUAAUGGUAACGCGUCUCCCUCCUAAGGAGAAGACUGCGGGUUCGAGUCCCGUGCGGAACG [U2A C4A C5G A65G], the yeast fitness was ≤ 0.5. In the case of GAUCCGUUGGCGUAAUGGUAACGCGUCUCCCUCCUACGGACAAGACUGCGGGUUCGAGUCCCGUAAGGAACG [U2A A37C G41C C66A], the yeast fitness is reported as ≤ 0.5. In the case of GAUCCGUUGGGGUAAUGGUAACGCGUCUCCCUCCUAAGGAGAAGACUGCGAGUUCGAGUUCCGUACGGAACG [U2A C11G G51A C60U], the yeast fitness is reported as ≤ 0.5. Variant GAUCCGUUGGCGUAAUGGUAACGCGUCUCCCUCCUAUGGAGAAGACUGCGGGUUCGAGUCCCGUACGGACCG [U2A A37U A70C] has a yeast fitness of 0.688. For GAUCCGUUGGCGUAAUGGUAACGCGUCUCACUCCUAAGGAGAAGACUGCGGAUUCGAGUCCCGUUCGGAACG [U2A C30A G52A A65U], the yeast fitness was ≤ 0.5. In the case of GAUCCGUUGGCGUAAUGGUAACGCGUCUGCCUCCUAAGGAGAAGACUGCGGGUUCGAAUCCCGUACGGAACG [U2A C29G G58A], the yeast fitness is reported as ≤ 0.5. In the case of GAUAGGUUGGCGUAAUGGUAACGCGUCUCCCUCCUGAGGAGAAGACUGCGGGUUCGAGUCCCGUACAGAACG [U2A C4A C5G A36G G67A], the yeast fitness is reported as ≤ 0.5. With GAUCAGUUGGCGUAAUGGUAACGCGUUUCCCUCCUAAGGAGAAAACUGCGGGUUCGAGUCCCGUACGGAACG [U2A C5A C27U G44A] the yeast fitness was ≤ 0.5. With GAUCCGUUGGCGUAAUGGUAACGCGUAUCCCUCCUAAGGAGAAGACUGGGGGUUCGUGUCCCGUAUGGAACG [U2A C27A C49G A57U C66U] the yeast fitness was 0.639. Work on GAUCCGUUGGCGUAAUGGUAACGCGUCUCCCUCCUAAGGAGACGACUGCGGGUUCGAGUCCCGUACGGAACG [U2A A43C] yielded a yeast fitness of 0.893. Work on GAUCAGUUGGCAUAAUGGUAACGCGUCUCCCUCCUAAGGAGAAGACUGCGGGUUCGAGUCCCGUACGGAACG [U2A C5A G12A] yielded a yeast fitness of 0.526. For GAUCCGUUGGCGUUAUGGUAGCGCGUCUCCCUCCUAAGGAGAAGAGUGCGGGUUCGUGUCCCGUACGGCACG [U2A A14U A21G C46G A57U A69C], the yeast fitness was ≤ 0.5. In the case of GAUCCGUUGGCGUAAUGGUAACGCGUCUACCUCCUAAGGAGGAGACUGCGGGUACGAGUGCCGUACGAAACG [U2A C29A A42G U54A C60G G68A], the yeast fitness is reported as ≤ 0.5. With GAUCCGUUGGCGUAAUGGUAACGCGUCUCCCUCCUGAGGAGAAGACUGAGGGUUCGAGUCUCGUACGGAACG [U2A A36G C49A C61U] the yeast fitness was ≤ 0.5. GAUAGGUUGGCGUAAUGGUAACGCGUCUCCCUCCUGAGGAGAAGACUGCGGGUUCGAGUCCCGUACGGAACG [U2A C4A C5G A36G] showed a yeast fitness of 0.524. For GAUCCGUUGGCGUAAUGGUAACGCGUCUCACUCCUAAGGAGAAGACUGUGGGUUCGAGUCGCGUACGGAACG [U2A C30A C49U C61G], the yeast fitness was ≤ 0.5. In the case of GAUCAGUUGGCGUAAUGGUAACGCGUCUCCCUCCUAAGGUGAAGACUGCGGGUUCGAGUCCCGUACGGAACG [U2A C5A A40U], the yeast fitness is reported as 0.647. In the case of GAUUCGUUGGCGUAAUGGUAACGCGUCUCCCUCCUAAGGAGAAGACUGCGGGUUCGUGUCCCGUACGGAACG [U2A C4U A57U], the yeast fitness is reported as ≤ 0.5. In the case of GAUCUGUUGGCGUAAUGGUUACGCGUCUCCCUCCUAAAGAGAAGACUGCGGGUUCGAGUCCCGUACGGAACG [U2A C5U A20U G38A], the yeast fitness is reported as 0.56. In the case of GAUCCGUUGGUGUAAUGGUAACGCGUCUCCCUCCUAAGGAGAAGACUGCGGGUUCGAGUCCCGUACGGAACG [U2A C11U], the yeast fitness is reported as 0.894. With GAUCCGUUGGCGUAAUGGUAACGCGUCUCCCUCCUAAGGAGAAGCCUGCGGGUUCGAAUCUCGUACGGAACG [U2A A45C G58A C61U] the yeast fitness was ≤ 0.5. In the case of GAUCCGUUGGCGUAAUGGUACCGCGUCUCCCUCCUAAGAAGAAGACUGCGGCUUCGAGUCCUGUACGGAACG [U2A A21C G39A G52C C62U], the yeast fitness is reported as ≤ 0.5. In the case of GAUCCGUUGGCGUAAUGGUAACGCGUCUCCCUCCUGAGGAGAAGCCUGCGGGUUCGAGUCCCGUACGCAACG [U2A A36G A45C G68C], the yeast fitness is reported as ≤ 0.5. Work on GAUCGGUUGGCGUAGUGGUAACGCGUCUCCCUCCUAAGGAGAAGACUGCGGGUUCGAGUCCCGUACGGAACG [U2A C5G A15G] yielded a yeast fitness of 0.575. In the case of GAUCCGUUGGCGUAAUGGUAACGGGUCUCCCUCCUAAGGAGAAGACUGCGGGUUCGAGUCCCGUACGGAUCG [U2A C24G A70U], the yeast fitness is reported as ≤ 0.5. Variant GAUCCGUUGGCGUAUUGGUAAAGCGUCUCCCUCCUAAGGAGAAGGAUGCGGGCUCGAGUCCCGUACGGAACG [U2A A15U C22A A45G C46A U53C] has a yeast fitness of 0.589.

From the RNAGym collection of RNA variant scans (doi:10.1126/science.aae0568)
